ChEMBL document CHEMBL3734675, “Synthesis, antimycobacterial and antibacterial activity of fluoroquinolone derivatives containing an 3-alkoxyimino-4-(cyclopropylanimo)methylpyrrolidine moiety” (2015)
Converted amounts (≈) assume the structure as drawn.

What was measured:
Type in all cases: functional
Escherichia coli [1] = experiment: Antibacterial activity against extended-spectrum beta-lactamase producing Escherichia coli 14-2 after 18 to 24 hrs by two-fold serial dilution method
Summary of the method: (§1)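 Twofold serial dilution in agar media against Gram-positive and Gram-negative strains. Plates incubated at 35 °C for 18–24 h. MIC read as the lowest compound concentration giving complete inhibition of bacterial growth.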

[2] = tested on: Staphylococcus epidermidis; experiment: Antibacterial activity against methicillin-resistant Staphylococcus epidermidis 14-21 after 18 to 24 hrs by two-fold serial dilution method
Summary of the method: (§2)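 Agar media, standard twofold serial dilution. MIC is the lowest concentration giving complete inhibition of bacterial growth after incubation at 35 °C for 18–24 h. Ciprofloxacin and levofloxacin were run as comparators.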

Klebsiella pneumoniae [3] = experiment: Antibacterial activity against extended-spectrum beta-lactamase producing Klebsiella pneumoniae 14-17 after 18 to 24 hrs by two-fold serial dilution method; summary of the method: as §1
Staphylococcus aureus [4] = experiment: Antibacterial activity against Staphylococcus aureus CMCC 26003 after 18 to 24 hrs by two-fold serial dilution method; summary of the method: as §1
Pseudomonas aeruginosa [5] = experiment: Antibacterial activity against Pseudomonas aeruginosa 14-14 after 18 to 24 hrs by two-fold serial dilution method; summary of the method: as §1
Escherichia coli [6] = experiment: Antibacterial activity against Escherichia coli 14-2 after 18 to 24 hrs by two-fold serial dilution method; summary of the method: as §1
Enterococcus faecalis [7] = experiment: Antibacterial activity against Enterococcus faecalis 14-1 after 18 to 24 hrs by two-fold serial dilution method; summary of the method: as §1
Staphylococcus aureus [8] = experiment: Antibacterial activity against methicillin-resistant Staphylococcus aureus 14-5 after 18 to 24 hrs by two-fold serial dilution method; summary of the method: as §2
Pseudomonas aeruginosa [9] = experiment: Antibacterial activity against Pseudomonas aeruginosa 14-16 after 18 to 24 hrs by two-fold serial dilution method; summary of the method: as §1
Enterococcus faecium [10] = experiment: Antibacterial activity against Enterococcus faecium 14-5 after 18 to 24 hrs by two-fold serial dilution method; summary of the method: as §1
[11] = tested on: Staphylococcus epidermidis; experiment: Antibacterial activity against methicillin-sensitive Staphylococcus epidermidis 14-2 after 18 to 24 hrs by two-fold serial dilution method; summary of the method: as §1
Staphylococcus aureus [12] = experiment: Antibacterial activity against methicillin-sensitive Staphylococcus aureus 14-1 after 18 to 24 hrs by two-fold serial dilution method; summary of the method: as §1
[13] = tested on: Staphylococcus epidermidis; experiment: Antibacterial activity against methicillin-resistant Staphylococcus epidermidis 14-22 after 18 to 24 hrs by two-fold serial dilution method; summary of the method: as §2
[14] = tested on: Mycobacterium tuberculosis; experiment: Antimycobacterial activity against Mycobacterium tuberculosis H37Rv ATCC 27294 incubated for 7 days by microplate Alamar Blue assay; conditions: H37Rv ATCC 27294, 168 h
Summary of the method: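 Fluorescence read-out. MIC is the lowest concentration that reduces fluorescence by at least 90% relative to the mean of replicate bacterium-only controls. Isoniazid and rifampicin were included as reference drugs.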

Staphylococcus aureus [15] = experiment: Antibacterial activity against methicillin-resistant Staphylococcus aureus 14-4 after 18 to 24 hrs by two-fold serial dilution method; summary of the method: as §2
Pseudomonas aeruginosa [16] = experiment: Antibacterial activity against Pseudomonas aeruginosa 14-9 after 18 to 24 hrs by two-fold serial dilution method; summary of the method: as §1
Klebsiella pneumoniae [17] = experiment: Antibacterial activity against Klebsiella pneumoniae 14-3 after 18 to 24 hrs by two-fold serial dilution method; summary of the method: as §1
[18] = tested on: Staphylococcus epidermidis; experiment: Antibacterial activity against methicillin-resistant Staphylococcus epidermidis 14-37 after 18 to 24 hrs by two-fold serial dilution method; summary of the method: as §2
Escherichia coli [19] = experiment: Antibacterial activity against Escherichia coli 14-1 after 18 to 24 hrs by two-fold serial dilution method; summary of the method: as §1
Enterococcus faecium [20] = experiment: Antibacterial activity against Enterococcus faecium 14-2 after 18 to 24 hrs by two-fold serial dilution method; summary of the method: as §1
Escherichia coli [21] = experiment: Antibacterial activity against extended-spectrum beta-lactamase producing Escherichia coli 14-1 after 18 to 24 hrs by two-fold serial dilution method; summary of the method: as §1
Klebsiella pneumoniae [22] = experiment: Antibacterial activity against extended-spectrum beta-lactamase producing Klebsiella pneumoniae 14-19 after 18 to 24 hrs by two-fold serial dilution method; summary of the method: as §1
Pseudomonas aeruginosa [23] = experiment: Antibacterial activity against Pseudomonas aeruginosa 14-15 after 18 to 24 hrs by two-fold serial dilution method; summary of the method: as §1
Klebsiella pneumoniae [24] = experiment: Antibacterial activity against Klebsiella pneumoniae 14-2 after 18 to 24 hrs by two-fold serial dilution method; summary of the method: as §1
[25] = tested on: Staphylococcus epidermidis; experiment: Antibacterial activity against methicillin-resistant Staphylococcus epidermidis 14-39 after 18 to 24 hrs by two-fold serial dilution method; summary of the method: as §2
Pseudomonas aeruginosa [26] = experiment: Antibacterial activity against Pseudomonas aeruginosa ATCC 27853 after 18 to 24 hrs by two-fold serial dilution method; summary of the method: as §1
Klebsiella pneumoniae [27] = experiment: Antibacterial activity against Klebsiella pneumoniae 14-1 after 18 to 24 hrs by two-fold serial dilution method; summary of the method: as §1
Escherichia coli [28] = experiment: Antibacterial activity against Escherichia coli ATCC 25922 after 18 to 24 hrs by two-fold serial dilution method; summary of the method: as §1
Staphylococcus aureus [29] = experiment: Antibacterial activity against methicillin-sensitive Staphylococcus aureus 14-4 after 18 to 24 hrs by two-fold serial dilution method; summary of the method: as §1
Klebsiella pneumoniae [30] = experiment: Antibacterial activity against Klebsiella pneumoniae 14-4 after 18 to 24 hrs by two-fold serial dilution method; summary of the method: as §1
Klebsiella pneumoniae [31] = experiment: Antibacterial activity against extended-spectrum beta-lactamase producing Klebsiella pneumoniae 14-18 after 18 to 24 hrs by two-fold serial dilution method; summary of the method: as §1
Streptococcus pneumoniae = experiment: Antibacterial activity against methicillin-resistant Streptococcus pneumoniae ATCC 19615 after 18 to 24 hrs by two-fold serial dilution method; summary of the method: as §2
Staphylococcus aureus [32] = experiment: Antibacterial activity against methicillin-sensitive Staphylococcus aureus 14-3 after 18 to 24 hrs by two-fold serial dilution method; summary of the method: as §1
Enterococcus faecalis [33] = experiment: Antibacterial activity against Enterococcus faecalis 14-2 after 18 to 24 hrs by two-fold serial dilution method; summary of the method: as §1
Enterococcus faecium [34] = experiment: Antibacterial activity against Enterococcus faecium 14-6 after 18 to 24 hrs by two-fold serial dilution method; summary of the method: as §1

| SMILES | MIC (Escherichia coli [1]) | MIC [2] | MIC (Klebsiella pneumoniae [3]) | MIC (Staphylococcus aureus [4]) | MIC (Pseudomonas aeruginosa [5]) | MIC (Escherichia coli [6]) | MIC (Enterococcus faecalis [7]) | MIC (Staphylococcus aureus [8]) | MIC (Pseudomonas aeruginosa [9]) | MIC (Enterococcus faecium [10]) | MIC [11] | MIC (Staphylococcus aureus [12]) | MIC [13] | MIC90 [14] | MIC (Staphylococcus aureus [15]) | MIC (Pseudomonas aeruginosa [16]) | MIC (Klebsiella pneumoniae [17]) | MIC [18] | MIC (Escherichia coli [19]) | MIC (Enterococcus faecium [20]) | other results |
| --- | --- | --- | --- | --- | --- | --- | --- | --- | --- | --- | --- | --- | --- | --- | --- | --- | --- | --- | --- | --- | --- |
| CCO/N=C1/CN(c2nc3c(cc2F)c(=O)c(C(=O)O)cn3[C@@H]2C[C@@H]2F)CC1(C)CNC1CC1 (stereo not given in full) | > 128 µg/mL | 4 µg/mL (≈ 8.41 µM) | 64 µg/mL (≈ 135 µM) | 0.015 µg/mL (≈ 0.0315 µM) | 128 µg/mL (≈ 269 µM) | > 128 µg/mL | 16 µg/mL (≈ 33.6 µM) | 2 µg/mL (≈ 4.21 µM) | 64 µg/mL (≈ 135 µM) | 2 µg/mL (≈ 4.21 µM) | 16 µg/mL (≈ 33.6 µM) | 1 µg/mL (≈ 2.1 µM) | 4 µg/mL (≈ 8.41 µM) | 0.6 µg/mL (≈ 1.26 µM) | 4 µg/mL (≈ 8.41 µM) | 32 µg/mL (≈ 67.3 µM) | 128 µg/mL (≈ 269 µM) | 2 µg/mL (≈ 4.21 µM) | > 128 µg/mL | 4 µg/mL (≈ 8.41 µM) | MIC (Escherichia coli [21]): 32 µg/mL (≈ 67.3 µM); MIC (Klebsiella pneumoniae [22]): 64 µg/mL (≈ 135 µM); MIC (Pseudomonas aeruginosa [23]): 64 µg/mL (≈ 135 µM); MIC (Klebsiella pneumoniae [24]): 128 µg/mL (≈ 269 µM); MIC [25]: 4 µg/mL (≈ 8.41 µM); MIC (Pseudomonas aeruginosa [26]): 32 µg/mL (≈ 67.3 µM); MIC (Klebsiella pneumoniae [27]): 64 µg/mL (≈ 135 µM); MIC (Escherichia coli [28]): 2 µg/mL (≈ 4.21 µM); MIC (Staphylococcus aureus [29]): 1 µg/mL (≈ 2.1 µM); MIC (Klebsiella pneumoniae [30]): > 128 µg/mL; MIC (Klebsiella pneumoniae [31]): 128 µg/mL (≈ 269 µM); MIC (Streptococcus pneumoniae): 0.25 µg/mL (≈ 0.526 µM); MIC (Staphylococcus aureus [32]): 2 µg/mL (≈ 4.21 µM); MIC (Enterococcus faecalis [33]): 1 µg/mL (≈ 2.1 µM); MIC (Enterococcus faecium [34]): 4 µg/mL (≈ 8.41 µM) |
| CC1(CNC2CC2)CN(c2nc3c(cc2F)c(=O)c(C(=O)O)cn3-c2nc(N)c(F)cc2F)C/C1=N/OCc1ccccc1 (stereo not given) | > 128 µg/mL | 32 µg/mL (≈ 52.7 µM) | > 128 µg/mL | 1 µg/mL (≈ 1.65 µM) | 128 µg/mL (≈ 211 µM) | > 128 µg/mL | 32 µg/mL (≈ 52.7 µM) | 32 µg/mL (≈ 52.7 µM) | > 128 µg/mL | > 128 µg/mL | 64 µg/mL (≈ 105 µM) | 16 µg/mL (≈ 26.3 µM) | 128 µg/mL (≈ 211 µM) | 16 µg/mL (≈ 26.3 µM) | 16 µg/mL (≈ 26.3 µM) | 128 µg/mL (≈ 211 µM) | 128 µg/mL (≈ 211 µM) | 64 µg/mL (≈ 105 µM) | > 128 µg/mL | 32 µg/mL (≈ 52.7 µM) | MIC (Escherichia coli [21]): > 128 µg/mL; MIC (Klebsiella pneumoniae [22]): > 128 µg/mL; MIC (Pseudomonas aeruginosa [23]): 128 µg/mL (≈ 211 µM); MIC (Klebsiella pneumoniae [24]): > 128 µg/mL; MIC [25]: 128 µg/mL (≈ 211 µM); MIC (Pseudomonas aeruginosa [26]): 128 µg/mL (≈ 211 µM); MIC (Klebsiella pneumoniae [27]): > 128 µg/mL; MIC (Escherichia coli [28]): 64 µg/mL (≈ 105 µM); MIC (Staphylococcus aureus [29]): 4 µg/mL (≈ 6.58 µM); MIC (Klebsiella pneumoniae [30]): > 128 µg/mL; MIC (Klebsiella pneumoniae [31]): > 128 µg/mL; MIC (Streptococcus pneumoniae): 8 µg/mL (≈ 13.2 µM); MIC (Staphylococcus aureus [32]): 8 µg/mL (≈ 13.2 µM); MIC (Enterococcus faecalis [33]): 16 µg/mL (≈ 26.3 µM); MIC (Enterococcus faecium [34]): 128 µg/mL (≈ 211 µM) |
| Nc1nc(-n2cc(C(=O)O)c(=O)c3cc(F)c(N4C/C(=N/OCc5ccccc5)C(CNC5CC5)C4)nc32)c(F)cc1F (stereo not given) | > 128 µg/mL | 64 µg/mL (≈ 108 µM) | 128 µg/mL (≈ 216 µM) | 0.015 µg/mL (≈ 0.0253 µM) | 128 µg/mL (≈ 216 µM) | > 128 µg/mL | 64 µg/mL (≈ 108 µM) | 8 µg/mL (≈ 13.5 µM) | 128 µg/mL (≈ 216 µM) | 64 µg/mL (≈ 108 µM) | 128 µg/mL (≈ 216 µM) | 16 µg/mL (≈ 27 µM) | 128 µg/mL (≈ 216 µM) | > 32 µg/mL | 64 µg/mL (≈ 108 µM) | 128 µg/mL (≈ 216 µM) | > 128 µg/mL | 128 µg/mL (≈ 216 µM) | > 128 µg/mL | 64 µg/mL (≈ 108 µM) | MIC (Escherichia coli [21]): 64 µg/mL (≈ 108 µM); MIC (Klebsiella pneumoniae [22]): 128 µg/mL (≈ 216 µM); MIC (Pseudomonas aeruginosa [23]): 128 µg/mL (≈ 216 µM); MIC (Klebsiella pneumoniae [24]): 128 µg/mL (≈ 216 µM); MIC [25]: 64 µg/mL (≈ 108 µM); MIC (Pseudomonas aeruginosa [26]): 128 µg/mL (≈ 216 µM); MIC (Klebsiella pneumoniae [27]): 64 µg/mL (≈ 108 µM); MIC (Escherichia coli [28]): 8 µg/mL (≈ 13.5 µM); MIC (Staphylococcus aureus [29]): 32 µg/mL (≈ 53.9 µM); MIC (Klebsiella pneumoniae [30]): > 128 µg/mL; MIC (Klebsiella pneumoniae [31]): > 128 µg/mL; MIC (Streptococcus pneumoniae): 16 µg/mL (≈ 27 µM); MIC (Staphylococcus aureus [32]): 32 µg/mL (≈ 53.9 µM); MIC (Enterococcus faecalis [33]): 8 µg/mL (≈ 13.5 µM); MIC (Enterococcus faecium [34]): 128 µg/mL (≈ 216 µM) |
